Results on three compounds are retold here after ChEMBL document CHEMBL1142957, “Total structure and inhibition of tumor cell proliferation of laxaphycins” (J Med Chem, 2007).

The source made the active and inactive calls. No cut-off for these calls is given here.

Assay [1] deals with CCRF-CEM. Briefly: Ratio of IC50 for teniposide-resistant CEM/VM1 cells over IC50 for drug-sensitive CCRF-CEM cells. The format is functional, Homo sapiens.
Assay [2] can be described thus: Cytotoxicity against teniposide-resistant CEM/VM1 cells after 72 hrs. In kind it is cell-based. The following applies: Homo sapiens, CEM-VM1, 72 h. A digest of the protocol:
(§1)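 Leukemic lymphoblasts (parent CCRF-CEM, Pgp-overexpressing CEM/VLB100, topo II-altered CEM/VM-1) grown in RPMI 1640 with 10% FCS and antibiotics, 37 °C, 5% CO2. Serial dilutions in medium added to 2 × 10⁵ cells/mL for 3 days, medium not renewed. Survivors counted on a Coulter counter. Triplicate, averaged.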

Assay [3] is described as follows: Cytotoxicity against vinblastine-resistant CEM/VLB100 cells after 72 hrs. In kind it is cell-based. The conditions noted are these: Homo sapiens, CEM/VLB100, 72 h. Put shortly:
as §1

The subject of assay [4] is CCRF-CEM. Briefly: Cytotoxicity against drug-sensitive CCRF-CEM cells after 72 hrs. In kind it is cell-based. The following applies: Homo sapiens. Put shortly:
as §1

The subject of assay [5] is CCRF-CEM. Briefly: Ratio of IC50 for vinblastine-resistant CEM/VLB100 cells over IC50 for drug-sensitive CCRF-CEM cells. The format is functional, Homo sapiens.
The subject of assay [6] is CCRF-CEM. Briefly: Antiproliferative activity against CCRF-CEM cells at 20 uM after 72 hrs. The format is functional, cell-based. The following applies: Homo sapiens. A digest of the protocol:
as §1

The test system of the next assay is DLD-1. The experiment in a line: Antiproliferative activity against human DLD1 cells at 5 uM after 48 hrs by RRT assay. In kind it is functional, cell-based. Put shortly: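 Adherent lines in supplemented Glutamax MEM, 37 °C, 5% CO2. Seeded 5 × 10³ cells/well, adhered 16 h, then treated 48 h continuously, alone or in combination, in 0.5% DMSO (solvent control). Resazurin 25 µg/mL in MEM added, 1 h at 37 °C, fluorescence 530/590 nm. Survival = % of control after blank subtraction; IC50 from concentration–survival curve. Two independent assays in triplicate.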

Consider `CCCCCCC[C@@H]1CC(=O)N[C@@H](C(C)C)C(=O)N[C@H]([C@@H](O)C(C)C)C(=O)N[C@@H](C)C(=O)N[C@H](CC(C)C)C(=O)N[C@@H](CCC(N)=O)C(=O)N(C)[C@@H]([C@@H](C)CC)C(=O)N[C@H]([C@@H](O)C(N)=O)C(=O)N[C@@H]([C@@H](C)O)C(=O)N2CCC[C@H]2C(=O)N[C@H](CC(C)C)C(=O)N[C@@H]([C@@H](C)O)C(=O)N1` [LAXAPHYCIN B2], for which the figures for the “Ratio IC50” value in the assay on CCRF-CEM [1] and in the assay with CCRF-CEM [5] were 1 and 0.8, respectively. In addition, the IC50 in assay [2] came out at 4.14 µM; in assay [3] it was 3.33 µM; in the assay on CCRF-CEM [4], 4.15 µM.

For `C/C=C1/NC(=O)[C@H](CCO)NC(=O)C[C@@H](CCCCC)NC(=O)CNC(=O)[C@H](CC(C)C)NC(=O)[C@@H]([C@@H](C)CC)NC(=O)[C@H]([C@@H](C)CC)NC(=O)[C@@H](CC(C)C)NC(=O)[C@@H](Cc2ccccc2)NC(=O)[C@H](CCO)NC(=O)[C@@H]2C[C@@H](O)CN2C1=O` [LAXAPHYCIN A], the IC50 (in assay [2]; in assay [3]; in the assay on CCRF-CEM [4]) was more than 20 µM throughout. For the same compound, the result in the assay with CCRF-CEM [6] and with DLD-1 was inactive.

With `CC[C@]1(O)C[C@@H]2CN(CCc3c([nH]c4ccccc34)[C@@](C(=O)OC)(c3cc4c(cc3OC)N(C)[C@H]3[C@@](O)(C(=O)OC)[C@H](OC(C)=O)[C@]5(CC)C=CCN6CC[C@]43[C@@H]65)C2)C1` [VINBLASTINE], the “Ratio IC50” value is recorded as 2 in the assay on CCRF-CEM [1] and 89 with CCRF-CEM [5]. Besides, the IC50 in assay [2] is 0.008 µM; in assay [3], 0.356 µM; with CCRF-CEM [4] it was 0.004 µM.
